Hits are enriched below; roughly 3.5% of the tested compounds scored in any of these assays.
MrgX1 PAM: positive allosteric modulators of MrgX1, primary screen, HEK293 cells, Fluo-4 calcium flux; Mas-related G-protein coupled receptor member X1 (Homo sapiens), Q96LB2; FDSS; stronger effect = higher value; B-score at 10 µM; 310,000 tested, 0.63% active; AID 588675, 2011;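 active = plate-corrected calcium response at least 3 library SD above typical, normal starting fluorescence, not activating the receptor alone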;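 also: compound read alongside a low EC10 to EC30 dose of BAM8-22 agonist; peak minus trough fluorescence over baseline measured at the second addition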
Target sequence (Q96LB2 whole entry, looked up): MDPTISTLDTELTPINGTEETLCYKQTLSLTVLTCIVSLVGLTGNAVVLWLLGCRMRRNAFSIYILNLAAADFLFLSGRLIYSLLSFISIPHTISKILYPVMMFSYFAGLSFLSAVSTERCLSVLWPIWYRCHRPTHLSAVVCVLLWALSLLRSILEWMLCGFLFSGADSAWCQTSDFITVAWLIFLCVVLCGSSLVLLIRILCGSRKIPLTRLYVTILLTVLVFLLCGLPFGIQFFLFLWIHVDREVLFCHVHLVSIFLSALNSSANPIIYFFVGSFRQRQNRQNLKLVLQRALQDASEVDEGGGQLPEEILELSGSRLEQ
RGS4 block: RGS4 inhibitors, primary screen, cell-based, HEK293 M3R inducible RGS4, calcium flux. B-score at 10 µM. 310,000 tested, 0.45% active. Regulator of G-protein signaling 4 (Homo sapiens), P49798. Fluo-4 calcium flux; stronger effect = higher value; triggered by carbachol at its EC20. AID 463165, 2010;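 active = B-score, a plate-corrected calcium signal, over three deviations above library mean, with baseline fluorescence within five deviations of library mean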;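 also: RGS4 expression induced by doxycycline in cells with stable M3 receptor; B-score is computed from the integrated fluorescence ratio over baseline after carbachol; higher B-score means a larger calcium signal and so more RGS4 inhibition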
Target sequence (P49798 whole entry, looked up): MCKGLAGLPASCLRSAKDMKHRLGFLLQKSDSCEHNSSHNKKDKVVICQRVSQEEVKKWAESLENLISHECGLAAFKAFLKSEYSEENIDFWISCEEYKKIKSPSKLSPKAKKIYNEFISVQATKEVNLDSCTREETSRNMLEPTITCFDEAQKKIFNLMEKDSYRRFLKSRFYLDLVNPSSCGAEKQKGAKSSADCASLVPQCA
MrgX1 agonist: agonists of human MrgX1 receptor, primary screen, HEK293 cells, Fluo-4 calcium flux | Mas-related G-protein coupled receptor member X1 (Homo sapiens), Q96LB2 | Fluo-4 calcium fluorescence, agonist mode; stronger effect = higher value | B-score at 10 µM | 310,000 tested, 0.44% active | AID 588627, 2011;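 active = calcium response B-score plate-corrected fluorescence ratio at least 3 library SD, with starting fluorescence B-score inside 5 SD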
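Assay system: MrgX1-expressing HEK293 cells / Amount: fifteen thousand cells per well / Doses: test compound in the initial addition of three / Timing: cells plated overnight, dye loaded 0.5 h 37 °C, 0.5 h room temperature / Technique: kinetic calcium dye fluorescence, Fluo-4 NW / Control set: positive and negative controls per plate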
RGS4 act: RGS4 potentiators or activators, primary screen, cell-based, HEK293 M3R inducible RGS4, calcium flux | carbachol calcium flux Fluo4; stronger effect = lower value | B-score at 10 µM | 310,000 tested, 0.92% active | AID 463111, 2010;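 active = B-score of the integrated calcium signal more than 4 SD below the library mean, with starting fluorescence not abnormally high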;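 also: negative B-score means reduced calcium response which marks RGS4 activation or potentiation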
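test system = M3R-expressing HEK293 line, RGS4 induced by doxycycline | probe or stimulus = carbachol at ECmax as muscarinic agonist stimulus | timing = dye loading 30 min 37 °C, buffer rest 30 min RT | signal = calcium dye Fluo4 fluorescence | evaluation = B score from integrated fluorescence ratio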
MrgX1 antag: antagonists of human MrgX1 receptor, primary screen, HEK293 cells, Fluo-4 calcium flux. BAM8-22 antagonism; stronger effect = lower value. B-score at 10 µM. 310,000 tested, 1.3% active. Mas-related G-protein coupled receptor member X1 (Homo sapiens), Q96LB2. AID 588676, 2011;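 active = calcium-response B-score plate-corrected more than 3 library SD below zero, starting fluorescence within 5 deviations, no agonist response on first addition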;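 also: peak minus trough fluorescence over baseline after final BAM8-22 challenge near maximal dose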
Starred values were filed as active, the others as inactive; i = inactive; / = not tested or not shown.

SMILES | MrgX1 PAM | RGS4 block | MrgX1 agonist | RGS4 act | MrgX1 antag
CCOC(=O)C1(CCOc2ccccc2)CCN(Cc2cccc(OC)c2O)CC1 | i | i | i | i | i
CCCCS(=O)(=O)/C=C\C=C/S(=O)(=O)CCCC | i | i | 33* | i | i
COCCN(Cc1nc(C(c2ccccc2)c2ccccc2)no1)C(C)C | i | i | i | i | i
Cc1ccc(S(=O)(=O)N(C)C)cc1NC(=O)COC(=O)Cc1ccccc1F | i | i | i | i | i
COc1ccc(CCN(C)C2CCCN(C(=O)c3sccc3C)C2)cc1OC (stereo not drawn) | i | i | i | i | i
Brc1ccccc1/C=N/Nc1ccc2ccccc2n1 | 11* | i | i | i | i
CCN(CC)CCCN1C(=O)c2oc3ccccc3c(=O)c2C1c1cccs1 (stereo not drawn) | 11* | i | i | i | i
CN(C)/C=C/C1=CC(=O)CC(C)(C)C1 | i | i | i | i | i
Cc1sc(NC(=O)c2ccco2)c(CN2CCC(C)CC2)c1C | i | i | i | i | i
O=C(OCc1cccc([N+](=O)[O-])c1)c1ccc2ccccc2n1 | 12* | i | i | i | i
O=C(/C=C/c1c(F)cccc1Cl)NCc1ccco1 | i | i | i | i | -4.5*
CC(C)(C)c1ccc(Cn2nnc3c(=O)[nH]c(C4CCCN(C(=O)Cc5cccs5)C4)nc32)cc1 (stereo not drawn) | i | i | i | i | i
COc1ccc(/C=N/Nc2nc(C)cc(-c3ccccc3)n2)cc1OC | i | i | i | -7.3* | i
COc1ccc(CC(=O)Nc2sccc2C#N)cc1S(=O)(=O)N1CCOCC1 | i | i | i | i | i
OC1(C#CCN2CCCC2)c2ccccc2-c2ccccc21 | i | i | i | -7* | i
CCCCc1cc(=O)oc2cc(C)cc(OCC(=O)NCc3ccncc3)c12 | 7.2* | i | i | i | i
COc1ccc(CCNC(=O)C23CN(Cc4ccccc4)CC2C(c2cccc([N+](=O)[O-])c2)=NO3)cc1 (stereo not drawn) | i | i | i | i | -8.3*
CCOC(=O)c1ccc(NC(=O)Cn2ncc(Cl)c(Cl)c2=O)cc1 | i | i | i | i | -5.2*
N#C/C(=C\c1ccccc1)C(=O)Nc1nncs1 | 8* | i | i | i | i
COc1ccc(-c2csc(=Nc3ccccc3)n2CCO)cc1 | 15* | i | i | i | i
O=S(=O)(CCSc1nc2ccccc2s1)c1nc2ccccc2s1 | i | i | i | -7.4* | i
CC1CC(C)CN(CCCNC(=O)c2cc3c(=O)[nH]c4ccccc4c3n2C)C1 (stereo not drawn) | i | i | i | i | i
O=C(N/N=C/c1cccc(OC(=O)c2ccccc2Cl)c1)c1cccnc1 | i | i | i | -7.7* | i
COc1cccc(N(CC(=O)NC2CCCC2)C(=O)CCC(=O)Nc2cc(C)on2)c1 | i | i | i | i | i
c1ccc(C[n+]2ccc3ccccc3c2)cc1 | i | i | i | -7.9* | i
SMILES | MrgX1 PAM | RGS4 block | MrgX1 agonist | RGS4 act | MrgX1 antag
CCN(CC)CCCN(C(=O)c1ccc(Br)cc1)c1nc(-c2ccc(OC)cc2)cs1 | i | i | i | i | i
CC(C)CSC1=NSC2=NC(=O)/C(=C\c3ccccc3)C(=N)N12 | i | i | 27* | i | i
COc1cc2nc(N(CCCN(C)C)C(=O)c3ccc(C(=O)c4ccccc4)cc3)sc2cc1OC | i | i | i | i | i
COc1ccc(CC2SC(=Nc3ccc(F)cc3)NC2=O)cc1 (stereo not drawn) | i | i | i | i | i
CN1C2CCC1CC(NC(=O)c1ccc(Cl)cc1)C2 (stereo not drawn) | i | i | i | i | i
COc1ccccc1NC(=O)CSc1nnc(CCC(=O)Nc2ccccc2F)n1C | i | i | i | i | i
CCC1=NN2C(=N)/C(=C\c3ccc(OCCOc4ccc(NC(C)=O)cc4)c(OC)c3)C(=O)N=C2S1 | i | i | i | i | i
Cc1nnc(NC(=O)C(C)Sc2nnc(-c3ccco3)n2C(C)C)s1 (stereo not drawn) | i | i | i | i | i
CC(=O)Nc1nnc(CCN2CCCCC2)s1 | i | i | i | i | i
O=C(NNS(=O)(=O)c1ccc(F)cc1)C1CCN(Cc2cccc(F)c2)CC1 | i | i | i | -7.3* | i
COc1ccc(NC(=O)COc2cccc3c2CCNC3=O)cc1 | / | i | / | i | /
CSc1ccccc1OCc1cc(C(=O)NCCN2CCCC(O)C2)no1 (stereo not drawn) | i | i | i | i | i
CSc1ccc(C2C(C(=O)c3ccco3)=C(O)C(=O)N2c2nnc(SC)s2)cc1 (stereo not drawn) | i | i | i | i | -5.4*
COc1ccc(/C=N/NC(=O)CCn2cnc(-c3ccccc3)c2-c2ccccc2)cc1OC | i | i | i | i | -5.6*
Cc1cccc(NC(=S)NC(=O)/C=C/c2ccco2)c1 | 9.1* | i | i | i | i
O=C(NNC(=S)NC1CCCCC1)c1sc2ccccc2c1Cl | i | i | i | i | i
CC1(C(=O)N2CC3(CC(c4ccccc4)=NO3)C[C@H]2C(=O)NCC(N)=O)CC1 (stereo partly drawn) | i | i | i | i | -5.6*
C=CCNC(=O)CC(=O)N/N=C/c1cccc(C)c1 | i | i | i | i | -4.6*
Nc1c(C=C2C=CC(=O)C=C2)c(=O)nc2sc(CC(=O)N3CCCC3)nn12 | i | i | i | i | i
Cc1ccc(C(C(=O)NC2CCCCC2)N2CCCC2)cc1 (stereo not drawn) | i | i | i | i | i
O=C1N(c2ccc3c(c2)OCCO3)C(c2ccccc2)C1(F)F (stereo not drawn) | 6.9* | i | i | i | i
CN1CC=C2C(C#N)=C(N)C(C#N)(C#N)C(Cc3ccccc3)C2C1 (stereo not drawn) | i | i | 36* | i | i
O=C(Cn1nnc2ccccc2c1=O)NCCc1ccc(F)cc1 | i | i | i | i | -5*
COc1cccc(C2Nc3ccc4ccccc4c3C3=C2C(=O)CCC3)c1O (stereo not drawn) | i | i | i | i | i
CCOc1cc(/C=C2/C(=N)N3C(=NC2=O)SN=C3S(C)(=O)=O)ccc1OS(=O)(=O)c1ccccc1 | 27* | i | i | i | i
O=C(Nc1nc(-c2ccccc2)cs1)c1ccccc1NS(=O)(=O)c1ccc(F)cc1 | i | i | i | -7.2* | i
